NR2E3 ag-1: inhibitors of NR2E3-RetCOR corepressor binding, primary screen, NR2E3 agonist project, biochemical, TR-FRET, GST-NR2E3, biotin-RetCOR. Photoreceptor-specific nuclear receptor (Homo sapiens), Q9Y5X4. 1536-well. inhibition of corepressor binding, % at 4.78 µM. 0.12% of 320,000 active;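 active = percent inhibition above the cutoff of mean plus 3 SD of all tested compounds, set per screening campaign, cut at about 20% in these data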
Target sequence (Q9Y5X4 whole entry, looked up): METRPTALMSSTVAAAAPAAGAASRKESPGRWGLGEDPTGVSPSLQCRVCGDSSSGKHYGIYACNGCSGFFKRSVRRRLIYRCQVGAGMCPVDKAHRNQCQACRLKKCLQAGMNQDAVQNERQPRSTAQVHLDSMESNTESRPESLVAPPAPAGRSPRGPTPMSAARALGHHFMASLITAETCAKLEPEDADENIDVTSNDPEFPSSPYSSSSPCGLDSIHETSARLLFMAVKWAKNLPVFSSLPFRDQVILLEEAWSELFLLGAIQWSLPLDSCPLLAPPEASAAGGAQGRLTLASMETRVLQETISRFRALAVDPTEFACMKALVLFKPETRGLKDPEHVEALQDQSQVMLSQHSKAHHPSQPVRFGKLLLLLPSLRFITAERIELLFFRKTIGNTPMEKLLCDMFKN
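System: GST-NR2E3 and biotin-RetCOR proteins; probe or stimulus: 7 nM biotin-RetCOR; doses: compound at 4.8 µM, single dose; schedule: Compound–protein incubation for 5 h at 4 °C; detection: time-resolved FRET; read-out: percent inhibition; controls: biotin wells as high control, 0.6% DMSO wells as low control; format: 1536-well plates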
Rev-erbA mod: modulators of Rev-erb alpha DNA binding, primary screen, biochemical, FITC-DNA, fluorescence polarization, uHTS | Nuclear receptor subfamily 1 group D member 1 (Homo sapiens), P20393 | Rev-erbα–FITC-DNA binding, 90 min | activity, % at 10 µM | 0.79% of 370,000 active;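 active = activity above about 14%, limit read from the data; passing the limit was not always enough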
PG9 Ab binder: binders of HIV-1 gp120 antibody PG9, primary screen, biochemical, TR-FRET. AID 624416, 2012. inhibition, % at 6.7 µM. 0.43% of 360,000 active. TR-FRET gp120-PG9 antibody binding. HIV-1 gp120 / PG9 antibody interaction; in the data active = inhibition above about 8.5%
NR2E3 ag-2: NR2E3 agonists in two-hybrid cells, primary screen, cell-based, luminescence, CHO-S, Gal4-NCOR/VP16-NR2E3; Photoreceptor-specific nuclear receptor (Homo sapiens), Q9Y5X4; luciferase; inhibition of corepressor binding, % at 3.98 µM; 0.35% of 360,000 active; AID 602229, 2012;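 active = inhibition above the mean of all tested compounds plus 3 SD, cut at about 70% in these data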;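 also: higher means lower luciferase signal from less NR2E3 corepressor binding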
NR1D1 mod conf: modulators of Rev-erb alpha DNA binding, confirmation, biochemical, FITC-DNA, fluorescence polarization, single point; shares compounds with Rev-erbA mod; 90 min; activation, % at 25 µM; 61% of 3,000 active; AID 1259319, 2017;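 active = activation at or above a set limit, or at least 3 SD above the negative control mean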
RORg DNA counter: modulation of RORgamma DNA binding, dose response, counter-screen for Rev-erb alpha modulator project, biochemical, fluorescence polarization, FITC-DNA; IC50, µM; 8% of 910 active; purified RORgamma protein-FITC-DNA binding; shares compounds with Rev-erbA mod;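 active = Compounds whose fitted half-maximal concentration for disrupting protein-DNA binding is below 10 micromolar; the record names Rev-erb in its text, so the target is in doubt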
A number is an active result; i = inactive; nt = no result given. Hits are enriched below; roughly 1.4% of the tested compounds scored in any of these assays.

SMILES	NR2E3 ag-1	Rev-erbA mod	PG9 Ab binder	NR2E3 ag-2	NR1D1 mod conf	others
C[C@]12C=CC(=O)C=C1CCC1C2C(=O)C[C@@]2(C)C1CC[C@]2(O)C(=O)CO (stereo partly drawn)	nt	i	nt	nt	nt
CCOc1ccc(NC(=O)Nc2ccc3nsnc3c2)cc1	i	i	i	i	nt
COc1cccc(CNS(=O)(=O)c2cc3c(cc2Br)CC(C)N3C(C)=O)c1 (stereo not drawn)	nt	i	nt	nt	nt
CS(=O)(=O)n1nc(-c2ccc(Cl)cc2)nc1N	i	i	i	i	nt
CC(=O)NC(=S)Nc1ccc2oc(-c3cc(F)c(F)cc3Cl)nc2c1	i	50	i	i	32	RORg DNA counter=i
O=C1/C(=C/c2ccc(O)c([N+](=O)[O-])c2)SC(=S)N1Cc1ccccc1	i	30	i	i	i
O=C(Nc1ccc2nn(-c3ccccc3)nc2c1)c1ccc2c(c1)OCO2	i	23	i	i	28
CCCCCCCCN1C(=O)[C@@H](CC(=O)N2CCN(C(=O)c3ccco3)CC2)C[C@@]2(C(=O)OC)C1=C[C@H](COCc1ccccc1)O[C@@H]2C	nt	i	nt	nt	nt
COc1ccc(-c2nn(CC(=O)Nc3ccc(Cl)c(Cl)c3)c(=O)c3ccccc23)cc1	i	22	i	i	i
Cn1c(-c2ccccc2)cc(=O)c2ccccc21	i	i	i	i	nt
CC(C)=CCN1C(=O)[C@]2(OCCC=C[C@H]2C)c2c(Br)cccc21	nt	i	i	nt	nt
C=CCn1c(C)c(/C=C/c2cc[n+](C)cc2)c2ccccc21	i	237.4	i	i	212.6	RORg DNA counter=i
CCNC(=O)C[C@H]1CC[C@H]2[C@@H](COc3ccc(NC(=O)c4ccc5c(c4)OCO5)cc3C(=O)N2C)O1	nt	141.2	nt	nt	47.6	RORg DNA counter=i
CCNC(=O)C[C@H]1CC[C@H]2[C@@H](COc3ccc(NC(=O)Nc4ccccc4)cc3C(=O)N2C)O1	nt	33.9	nt	nt	13.1
CC(=O)c1ccc(N2CCN(S(=O)(=O)c3ccc4c(c3)CC(C)N4C(=O)C3CC3)CC2)cc1 (stereo not drawn)	i	31	i	i	24
Cc1cc(=O)oc2cc(OCC(=O)Nc3ccc(F)cc3F)ccc12	nt	21	i	i	i
COc1cc2c(cc1OC)[N+]([O-])=C(c1ccccc1)C2=O	nt	i	i	nt	nt
Cc1cc(=O)oc2cc(OCC(=O)Nc3ccc(S(=O)(=O)N(C)C)cc3)ccc12	i	23	i	i	30	RORg DNA counter=i
CC1CCC2(CC1)CCC2NCc1ccc(Cl)cc1 (stereo not drawn)	nt	i	nt	nt	nt
CC(C)n1cc(/C=C/c2cc[n+](C)cc2)c2ccccc21	nt	209.2	i	i	202.9	RORg DNA counter=i
Cc1nc(N2CCN(c3ccccn3)CC2)c2c(C)c(C(=O)Nc3ccc(Br)cc3C)sc2n1	i	40	i	i	i
COc1ccc2c(COC(=O)c3ccc(C)c(S(=O)(=O)N4CCOCC4)c3)cc(=O)oc2c1	nt	21	i	i	26
Cn1nnnc1-c1cc(Br)ccc1NC(=O)c1ccccc1	i	72.4	i	i	46.1	RORg DNA counter=i
CCOc1cccc(C2C(C(=O)c3ccc(C)o3)=C(O)C(=O)N2Cc2ccccc2)c1 (stereo not drawn)	nt	i	i	i	nt
Cc1ccc(Cn2c(SCC(=O)Nc3cc(C)on3)nc3ccccc3c2=O)cc1	i	45.3	16.8	i	18.5
SMILES	NR2E3 ag-1	Rev-erbA mod	PG9 Ab binder	NR2E3 ag-2	NR1D1 mod conf	others
COC(=O)c1c(-c2ccc(Br)cc2)csc1NC(=O)Cc1ccc(OC)c(OC)c1	i	i	i	i	nt
Cc1nc2ccc(C(=O)N3CCN(C(=O)c4ccco4)CC3)cn2c1N(C)C(=O)CCc1ccccc1	nt	i	i	i	nt
C#CCNC(=O)C[C@@H]1C[C@@]2(C(=O)OC)CCCCC=C2N(Cc2cccc3ccccc23)C1=O	nt	i	i	i	nt
CCOC(=O)c1sc(=NC(=O)c2ccc(S(=O)(=O)N(C)c3ccccc3)cc2)n(C)c1C	i	37.4	i	i	29.1
CCCCn1c(NS(=O)(=O)c2ccccc2)c(S(=O)(=O)c2ccc(C)cc2)c2nc3ccccc3nc21	i	i	i	i	nt
COc1ccc(CNC(=O)CCNS(=O)(=O)c2ccc3[nH]c(=O)oc3c2)cc1	nt	i	nt	nt	nt
O=C(NCc1ccc(F)cc1)c1cc(-c2ccccn2)nc2ccc(S(=O)(=O)N3CCOCC3)cc12	nt	18.3	i	i	19.4
O=C(CCCCC(=O)NCCCc1ccccc1)NCCCc1ccccc1	i	i	i	i	nt
Cc1cccc(N2C(=O)c3cccc4c(N)ccc(c34)C2=O)c1	i	245.2	i	i	198.9	RORg DNA counter=i
COC(=O)[C@]12C[C@H](CC(=O)NCc3ccc(C)o3)C(=O)N(Cc3ccc4c(c3)OCO4)C1=C[C@H](C(C)C)O[C@@H]2C1CC1	nt	i	nt	nt	nt
O=C(CSc1nnc2scc(-c3ccccc3)n12)Nc1nsc(-c2ccc(Cl)cc2)n1	i	31	i	i	i
CCCOc1ccc(F)cc1-c1cc(C(=O)NCc2cccs2)[nH]n1	nt	i	i	i	nt
CCn1cc(/C=C/c2cc[n+](C)cc2)c2ccccc21	i	178.8	i	i	160.5	RORg DNA counter=i
O=C1C(=NO)C(c2ccccc2)Oc2ccccc21 (stereo not drawn)	nt	i	i	i	nt
O=C(NCCCN1CCOCC1)c1ccc2c(c1)N(Cc1ccc(F)cc1)CCS2	i	i	i	i	nt
CCCCOC(=O)c1ccc(NC(=O)COC(=O)c2ccc3ncsc3c2)cc1	i	i	i	i	nt
Clc1ccc(-c2ccnc(Oc3cc(Cl)ccc3Cl)n2)cc1	i	35.3	i	i	38.6	RORg DNA counter=i
CCOC(=O)C1(C)CCCCN1C(=O)c1cccnc1 (stereo not drawn)	nt	i	i	i	nt
COc1cc2c(C)nc3c(c(C)nn3-c3ccccc3)c2cc1OC	i	21	i	i	i
COc1ccc(C(=O)Nc2ccc(C(=O)Nc3cccnc3)cc2)cc1	i	25.9	i	i	23.9
O=C(NCc1cc(C(F)(F)F)ccc1Cl)c1cccc2c1C(=O)c1ccc(Cl)cc1S2(=O)=O	nt	31.7	i	nt	49.5	RORg DNA counter=i
CSc1ccc(C=NNC(=O)c2cc(-c3ccc(Cl)cc3)n[nH]2)cc1	nt	i	nt	nt	nt
COc1ccc(OC)c(N(CC(=O)N2CCC(C)CC2)S(=O)(=O)c2ccc(OC)c(OC)c2)c1	i	i	i	i	nt
COc1cc(C2C(C(=O)c3cccs3)=C(O)C(=O)N2CCN2CCOCC2)cc(OC)c1OC (stereo not drawn)	i	i	i	i	nt
CCCCOc1ccc(C(=O)n2ccc3ccc(-c4ccc5ccn(Cc6ccc(OC)cc6)c5c4)cc32)cc1	nt	35	nt	nt	i
COC(=O)c1ccc(Cn2ccc3ccc(-c4ccc5ccn(C(=O)c6ccccc6OC)c5c4)cc32)cc1	nt	47.0	nt	nt	71.6	RORg DNA counter=i
O=C(NCc1cccc(F)c1)c1cccc2c1C(=O)c1ccc(N3CCOCC3)cc1S2(=O)=O	nt	118	i	i	87	RORg DNA counter=i
